In general, inhibition refers to the drop in the measured response relative to a control, in per cent.

The results in this text go back to ChEMBL document CHEMBL4431346, “2-Oxoamide inhibitors of cytosolic group IVA phospholipase A2 with reduced lipophilicity” (Bioorg Med Chem, 2016).

The target in test [1] is T1, Cytosolic phospholipase A2 (Homo sapiens) (UniProt P47712).
T1 sequence (whole entry): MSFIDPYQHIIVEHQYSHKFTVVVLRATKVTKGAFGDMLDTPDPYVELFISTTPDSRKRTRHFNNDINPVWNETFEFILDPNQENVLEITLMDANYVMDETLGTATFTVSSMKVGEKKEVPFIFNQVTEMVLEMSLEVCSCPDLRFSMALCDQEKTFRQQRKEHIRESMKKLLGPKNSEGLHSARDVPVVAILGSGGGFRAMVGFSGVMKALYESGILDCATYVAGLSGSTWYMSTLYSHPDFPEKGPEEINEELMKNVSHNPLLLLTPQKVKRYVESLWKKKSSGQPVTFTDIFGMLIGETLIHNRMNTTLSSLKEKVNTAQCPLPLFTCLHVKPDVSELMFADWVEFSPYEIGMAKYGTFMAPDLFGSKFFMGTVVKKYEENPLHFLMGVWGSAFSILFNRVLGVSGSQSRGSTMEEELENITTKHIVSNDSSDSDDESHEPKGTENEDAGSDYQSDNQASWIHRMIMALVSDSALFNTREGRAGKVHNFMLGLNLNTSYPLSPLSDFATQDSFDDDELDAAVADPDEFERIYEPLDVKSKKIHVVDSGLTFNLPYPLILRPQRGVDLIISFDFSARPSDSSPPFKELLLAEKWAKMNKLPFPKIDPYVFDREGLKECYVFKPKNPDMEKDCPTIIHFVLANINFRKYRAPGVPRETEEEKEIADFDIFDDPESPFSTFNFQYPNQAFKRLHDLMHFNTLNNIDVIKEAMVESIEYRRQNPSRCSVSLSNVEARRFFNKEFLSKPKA
In words: Inhibition of human group 4A cPLA2 using PAPC/[14C]-labeled PAPC as substrate at 0.091 mole fraction after 30 mins by mixed micelle-based assay relative to control. The method in brief:
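Screened at 0.091 mole fraction inhibitor against human GIVA cPLA2. Micelles: 400 μM Triton X-100, 97 μM PAPC, 1.8 μM 14C-PAPC, 3 μM PIP2 in 100 mM HEPES pH 7.5 with 90 μM CaCl2, 2 mM DTT and 0.1 mg/ml BSA. Average percent inhibition is reported; 25% or less is designated N.D.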

The target in test [2] is T2, 85/88 kDa calcium-independent phospholipase A2 (Homo sapiens) (UniProt O60733).
T2 sequence (whole entry): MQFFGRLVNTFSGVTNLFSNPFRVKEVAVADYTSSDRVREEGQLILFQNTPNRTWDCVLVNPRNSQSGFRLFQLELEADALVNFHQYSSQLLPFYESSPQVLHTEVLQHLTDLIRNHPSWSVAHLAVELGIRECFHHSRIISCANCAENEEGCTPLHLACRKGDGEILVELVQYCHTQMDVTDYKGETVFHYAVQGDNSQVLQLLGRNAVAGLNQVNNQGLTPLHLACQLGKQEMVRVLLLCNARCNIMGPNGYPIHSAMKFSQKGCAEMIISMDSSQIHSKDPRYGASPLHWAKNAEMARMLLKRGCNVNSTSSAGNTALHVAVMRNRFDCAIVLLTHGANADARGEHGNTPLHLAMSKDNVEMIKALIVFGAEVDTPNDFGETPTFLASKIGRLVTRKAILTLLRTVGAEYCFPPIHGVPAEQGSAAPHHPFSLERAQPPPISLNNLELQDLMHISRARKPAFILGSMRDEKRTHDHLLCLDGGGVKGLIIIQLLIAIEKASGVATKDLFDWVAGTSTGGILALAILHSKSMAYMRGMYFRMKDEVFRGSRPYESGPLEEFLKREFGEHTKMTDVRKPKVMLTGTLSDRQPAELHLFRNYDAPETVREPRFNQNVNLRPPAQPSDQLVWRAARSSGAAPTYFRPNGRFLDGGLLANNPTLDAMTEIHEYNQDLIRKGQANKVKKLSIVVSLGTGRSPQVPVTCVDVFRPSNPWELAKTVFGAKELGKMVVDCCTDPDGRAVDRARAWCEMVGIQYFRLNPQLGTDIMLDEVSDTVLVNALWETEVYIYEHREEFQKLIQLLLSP
The test can be described thus: Inhibition of human group 6A iPLA2 using PAPC/[14C]-labeled PAPC as substrate at 0.091 mole fraction after 30 mins by mixed micelle-based assay relative to control. The method in brief: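 Human GVIA iPLA2 was single-point screened at 0.091 inhibitor mole fraction. Micelles: 400 μM Triton X-100, 98.3 μM PAPC, 1.7 μM 14C-PAPC in 100 mM HEPES pH 7.5, 2 mM ATP, 4 mM DTT. Average percent inhibition is given; 25% or less is treated as no inhibition (N.D.).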

The species entered for a further test is Homo sapiens. In words: Inhibition of human group 5 sPLA2 using PAPC/[14C]-labeled PAPC as substrate at 0.091 mole fraction after 30 mins by mixed micelle-based assay relative to control. Summed up:
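Human GV sPLA2 was tested at 0.091 mole fraction inhibitor in mixed micelles of 400 μM Triton X-100, 98.3 μM PAPC and 1.7 μM 14C-labeled PAPC. Average percent inhibition is reported; 25% or less is designated N.D.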

Test [3] concerns the target T1, Cytosolic phospholipase A2 (Homo sapiens). The test can be described thus: Inhibition of human group 4A cPLA2 using PAPC/[14C]-labeled PAPC as substrate after 30 mins by mixed micelle-based assay. The method in brief:
(§1)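 Human GIVA cPLA2 in mixed micelles: 400 μM Triton X-100, 97 μM PAPC, 1.8 μM 14C-labeled PAPC and 3 μM PIP2. Buffer was 100 mM HEPES pH 7.5 with 90 μM CaCl2, 2 mM DTT and 0.1 mg/ml BSA. XI(50) is the inhibitor mole fraction in the total substrate interface giving 50% inhibition. It was measured only for compounds exceeding 85% inhibition at the 0.091 screen.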

Test [4] deals with T2, 85/88 kDa calcium-independent phospholipase A2 (Homo sapiens). In words: Inhibition of human group 6A iPLA2 using PAPC/[14C]-labeled PAPC as substrate after 30 mins by mixed micelle-based assay. The method in brief:
(§2)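 For human GVIA iPLA2, micelles held 400 μM Triton X-100, 98.3 μM PAPC and 1.7 μM 14C-PAPC. Buffer was 100 mM HEPES pH 7.5 with 2 mM ATP and 4 mM DTT. XI(50) is the inhibitor mole fraction in the total substrate interface causing 50% inhibition. It was determined for compounds exceeding 85% inhibition at 0.091 mole fraction.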

Test [5] deals with T1, Cytosolic phospholipase A2 (Homo sapiens). The test can be described thus: Inhibition of human group 4A cPLA2 using PAPC as substrate preincubated for 5 mins with substrate followed by enzyme addition for 30 mins by mixed micelle-based assay. Summed up: as §1
For test [6], the target named is T2, 85/88 kDa calcium-independent phospholipase A2 (Homo sapiens). In words: Inhibition of human group 6A iPLA2 using PAPC as substrate preincubated for 5 mins with substrate followed by enzyme addition for 30 mins by mixed micelle-based assay. The method in brief: as §2
For test [7], the target named is T1, Cytosolic phospholipase A2 (Homo sapiens). The test can be described thus: Inhibition of human group 4A cPLA2 using [14C]-labeled PAPC as substrate after 30 mins by mixed micelle assay based liquid scintillation counting. Summed up:
as §1

With `Cc1ccc(S(=O)(=O)NCCCCCCCCCCC(=O)C(=O)NCCCC(=O)O)cc1`, the inhibition (in test [1]; in test [2]; in the test listed under Homo sapiens) was below 25% throughout.
`CCCCCCOc1ccc(OCCCC(=O)C(=O)NCCCC(=O)O)cc1`: the inhibition in test [1] is 63.6%; in test [2], 81.1%; in the test filed under Homo sapiens it was below 25%.
Take `CCCCCCOc1ccc(CCCCC(=O)C(=O)NCCCC(=O)OCC)cc1`: the inhibition in test [1] is above 85%; in test [2], 95.1%; in the test filed under Homo sapiens, 33.8%. Moreover, the results for the XI50 (mole fraction) in test [3] and in test [4] were 0.02 and 0.013, respectively.
As for `CCCCCCCCCCCCCCC(=O)C(=O)NCCCC(=O)OCC`, the XI50 (mole fraction) turned out to be 0.022 in test [5] and 0.027 in test [6].
For `CCCCCCCCCCCCCCC(=O)C(=O)NCCCC(=O)O`, the inhibition in test [2] is below 25%. The compound further displayed an XI50 (mole fraction) in test [5] of 0.024.
With `CCCCC/C=C\C/C=C\C/C=C\C/C=C\CCCC(=O)C(F)(F)F`, in test [7], the XI50 (mole fraction) is 0.036.
For `CCCCCCCCc1ccc(OCCCC(=O)C(=O)NCCCC(=O)O)cc1`, the inhibition in test [1] was above 85%; in test [2], below 25%; in the test filed under Homo sapiens, below 25%. In test [3], this compound gave an XI50 (mole fraction) of 0.023.
Take `CCCCCCOc1ccc(CCCCC(=O)C(=O)NCCCC(=O)O)cc1`: the inhibition in test [1] is above 85%; in test [2], below 25%; in the test listed under Homo sapiens it was below 25%. In test [3], this compound came in with an XI50 (mole fraction) of 0.016.
In the case of `CCOC(=O)CCCNC(=O)C(=O)CCCCCCCCCCNS(=O)(=O)c1ccc(C)cc1`, the figures for the inhibition (in test [1]; in test [2]; in the test listed under Homo sapiens) were 59.3%, below 25% and below 25%, respectively.
As for `CCOC(=O)CCCNC(=O)C(=O)CCCCCCCCCCCC(=O)O`, the inhibition (in test [1]; in test [2]; in the test filed under Homo sapiens) was below 25% in each case.
On to `CCCCCCCCc1ccc(OCCCC(=O)C(=O)NCCCC(=O)OCC)cc1`, for which the inhibition in test [1] was found to be 49.3%; in test [2] it was 94.7%; in the test listed under Homo sapiens, 40.6%. The XI50 (mole fraction) in test [4] was 0.014.
`CCCCCCOc1ccc(OCCCC(=O)C(=O)NCCCCC(=O)O)cc1`: the results for the inhibition (in test [1]; in test [2]; in the test listed under Homo sapiens) were 88%, 82.5% and below 25%, respectively. In test [3], this compound had an XI50 (mole fraction) of 0.013.
